Reference: ChEMBL document CHEMBL1667822, “Selective antagonists of mouse trace amine-associated receptor 1 (mTAAR1): discovery of EPPTB (RO5212773)” (Bioorg Med Chem Lett, 2011)

Key:
[1] = target: Sodium-dependent noradrenaline transporter (Homo sapiens) (UniProt P23975); experiment: Inhibition of human norepinephrine transporter at 10 uM
[2] = target: Type-1 angiotensin II receptor (Homo sapiens) (UniProt P30556); experiment: Displacement of [125I][Sar1,Ile8]-AT II from human recombinant AT1 receptor expressed in HEK293 cells; type: cell-based; details: concentration not given here
Rattus norvegicus [3] = species on record: Rattus norvegicus; experiment: Inhibition of rat GABA chloride channel at 10 uM
[4] = Half life in mouse at 2.5 mg/kg, iv; type: ADME, organism-based; design: dose 2.5 mg/kg, route intravenous; details: in vivo
In short: (§1)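 Single-dose pharmacokinetics in mice comparing parenteral routes: intravenous at 2.5 mg/kg and intraperitoneal at 5 mg/kg. Plasma concentrations were followed over time. Bioavailability was derived for the ip route, and Cmax was taken from the ip plasma profile.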

[5] = target: Cannabinoid receptor 1 (Homo sapiens) (UniProt P21554); experiment: Inhibition of human cannabinoid CB1 receptor at 10 uM
[6] = target: Small conductance calcium-activated potassium channel protein 1 (Rattus norvegicus) (UniProt P70606); experiment: Displacement of [125I]apamin from SK+Ca channel in rat cerebral cortex; type: tissue-based; details: concentration not given here
[7] = target: Substance-K receptor (Homo sapiens) (UniProt P21452); experiment: Displacement of [125I]NKA from human recombinant NK2 receptor expressed in CHO cells; type: cell-based; details: concentration not given here
Rattus norvegicus [8] = species on record: Rattus norvegicus; experiment: Inhibition of rat ca2+ channel verapamil site at 10 uM
[9] = target: C-X-C chemokine receptor type 2 (Homo sapiens) (UniProt P25025); experiment: Displacement of [125I]IL-8 from human recombinant CXCR2 receptor expressed in HEK293 cells; type: cell-based; details: concentration not given here
[10] = Ratio of drug level in brain to plasma in mouse at 2.5 mg/kg, iv; type: ADME, organism-based; design: dose 2.5 mg/kg, route intravenous; details: read-out: BPR
In short: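 Single-dose pharmacokinetics in mice with parenteral dosing, either 2.5 mg/kg iv or 5 mg/kg ip. Drug levels were measured in plasma, with brain exposure taken as the brain/plasma concentration ratio.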

[11] = target: Trace amine-associated receptor 1 (Mus musculus) (UniProt Q923Y8); experiment: Antagonist activity at mouse TAAR1 assessed as residual stimulation by in vitro cAMP functional assay relative to control; design: concentration or dose not given beside the values
In short: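 Mouse TAAR1 in vitro cAMP functional assay using the endogenous agonist β-PEA. The read-out is the residual β-PEA stimulation remaining at the maximum test-compound concentration. Values are averages of at least two independent experiments.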

[12] = target: Sodium-dependent serotonin transporter (Homo sapiens) (UniProt P31645); experiment: Inhibition of human serotonin transporter at 10 uM
[13] = target: T1, Trace amine-associated receptor 1 (Homo sapiens, UniProt Q96RJ0); experiment: Inhibition of human TAAR1
T1 sequence (Q96RJ0 whole entry): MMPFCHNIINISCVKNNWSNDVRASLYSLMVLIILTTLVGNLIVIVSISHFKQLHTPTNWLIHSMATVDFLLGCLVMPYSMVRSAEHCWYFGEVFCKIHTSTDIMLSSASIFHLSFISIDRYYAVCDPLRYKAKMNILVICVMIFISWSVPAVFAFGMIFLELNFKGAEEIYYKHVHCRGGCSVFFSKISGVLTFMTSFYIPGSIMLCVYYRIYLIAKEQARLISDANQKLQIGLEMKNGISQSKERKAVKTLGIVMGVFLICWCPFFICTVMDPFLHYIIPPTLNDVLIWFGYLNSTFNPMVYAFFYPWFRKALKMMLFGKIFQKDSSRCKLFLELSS
In short: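 In vitro cAMP functional assay with antagonism read as reversal of the response to the endogenous agonist beta-PEA. Efficacy was scaled so that 100% equals 0% minimum stimulation. Residual beta-PEA stimulation was taken at the highest test-compound concentration. Values are means of at least two independent experiments, with duplicates typically within a twofold margin.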

[14] = target: Adrenergic receptor alpha-2 (Rattus norvegicus) (UniProt P22086+P19328+P22909); experiment: Displacement of [3H]RX8210 from alpha2 receptor in rat cerebral cortex; type: tissue-based; details: concentration not given here
Rattus norvegicus [15] = species on record: Rattus norvegicus; experiment: Displacement of [3H]flunitrazepam from BZD receptor in rat cerebral cortex; type: tissue-based; details: concentration not given here
[16] = target: Melanocortin receptor 4 (Homo sapiens) (UniProt P32245); experiment: Displacement of [125I]NDP-a-MSH from human recombinant MC4 receptor expressed in CHO cells; type: cell-based; details: concentration not given here
[17] = target: Somatostatin receptor (Mus musculus) (UniProt P30935+O08858+P30875+P30873+P49660); experiment: Inhibition of mouse somatostatin receptor at 10 uM; type: protein assay
CHO = experiment: Displacement of [3H]DADLE from human recombinant delta 2 opioid receptor expressed in CHO cells; type: cell-based; details: dose or concentration not given here
[18] = target: B2 bradykinin receptor (Homo sapiens) (UniProt P30411); experiment: Displacement of [3H]bradykinin from human recombinant bradykinin B2 receptor expressed in CHO cells; type: cell-based; details: concentration not given here
[19] = target: Muscarinic acetylcholine receptor M1 (Homo sapiens) (UniProt P11229); experiment: Displacement of [3H]pirenzepine from human recombinant muscarinic M1 receptor expressed in CHO cells; type: cell-based; details: concentration not given here
[20] = target: Galanin receptor type 2 (Homo sapiens) (UniProt O43603); experiment: Displacement of [125I]Galanin from human recombinant GAL2 receptor expressed in CHO cells; type: cell-based; details: concentration not given here
[21] = target: Cholecystokinin receptor type A (Homo sapiens) (UniProt P32238); experiment: Inhibition of human cholecystokinin 1 receptor at 10 uM
[22] = target: 5-hydroxytryptamine receptor 7 (Homo sapiens) (UniProt P34969); experiment: Displacement of [3H]LSD from human recombinant 5HT7 receptor expressed in CHO cells; type: cell-based; details: concentration not given here
Rattus norvegicus [23] = species on record: Rattus norvegicus; experiment: Displacement of [125I]a-dendrotoxin from K+V channel in rat cerebral cortex; type: tissue-based; details: concentration not given here
[24] = target: Vasopressin V1a receptor (Homo sapiens) (UniProt P37288); experiment: Displacement of [3H]AVP from human recombinant V1a receptor expressed in H recombinant CHO cells; type: cell-based; details: concentration not given here
[25] = target: Sodium-dependent dopamine transporter (Homo sapiens) (UniProt Q01959); experiment: Inhibition of human dopamine transporter at 10 uM
[26] = target: 5-hydroxytryptamine receptor 2A (Homo sapiens) (UniProt P28223); experiment: Displacement of [3H]Ketanserin from human recombinant 5HT2A receptor expressed in HEK293 cells; type: cell-based; details: concentration not given here
[27] = target: Adrenergic receptor alpha-1 (Rattus norvegicus) (UniProt P15823+P23944+P43140); experiment: Displacement of [3H]prazosine from alpha1 receptor in rat cerebral cortex; type: tissue-based; details: concentration not given here
[28] = Clearance in mouse at 2.5 mg/kg, iv; type: ADME, organism-based; design: dose 2.5 mg/kg, route intravenous; details: in vivo; in short: as §1
[29] = target: Neurotensin receptor type 1 (Homo sapiens) (UniProt P30989); experiment: Displacement of [125I]Tyr3-neurotensin from human recombinant NT1 receptor expressed in H recombinant CHO cells; type: cell-based; details: concentration not given here
[30] = target: 5-hydroxytryptamine receptor 1B (Rattus norvegicus) (UniProt P28564); experiment: Displacement of [125I]CYP from 5HT1B receptor expressed in rat cerebral cortex; type: tissue-based; details: concentration not given here
[31] = target: Beta-1 adrenergic receptor (Homo sapiens) (UniProt P08588); experiment: Displacement of [3H](-)CGP 12177 from human recombinant beta1 receptor expressed in HEK293 cells; type: cell-based; details: concentration not given here
[32] = target: monoamine oxidase-A (MAO-A) (Rattus norvegicus, UniProt P21396); experiment: Inhibition of rat monoamine oxidase-A at 10 uM
Chain of monoamine oxidase-A (MAO-A) (P21396 whole entry): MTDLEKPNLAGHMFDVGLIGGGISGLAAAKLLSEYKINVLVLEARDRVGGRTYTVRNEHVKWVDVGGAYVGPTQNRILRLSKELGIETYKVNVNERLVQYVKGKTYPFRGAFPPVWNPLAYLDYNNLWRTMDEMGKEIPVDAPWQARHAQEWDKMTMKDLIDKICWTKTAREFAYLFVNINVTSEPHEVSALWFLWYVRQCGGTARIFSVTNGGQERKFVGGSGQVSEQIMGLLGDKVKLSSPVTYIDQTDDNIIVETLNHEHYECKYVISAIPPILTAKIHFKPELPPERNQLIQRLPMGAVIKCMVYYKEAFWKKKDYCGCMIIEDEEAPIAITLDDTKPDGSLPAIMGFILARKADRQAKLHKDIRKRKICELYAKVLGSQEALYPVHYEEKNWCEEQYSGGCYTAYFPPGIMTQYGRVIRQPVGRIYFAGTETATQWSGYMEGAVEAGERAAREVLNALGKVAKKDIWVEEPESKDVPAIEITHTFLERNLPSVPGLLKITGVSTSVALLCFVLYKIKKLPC

Chain of Cannabinoid receptor 1 (Homo sapiens) (P21554 whole entry): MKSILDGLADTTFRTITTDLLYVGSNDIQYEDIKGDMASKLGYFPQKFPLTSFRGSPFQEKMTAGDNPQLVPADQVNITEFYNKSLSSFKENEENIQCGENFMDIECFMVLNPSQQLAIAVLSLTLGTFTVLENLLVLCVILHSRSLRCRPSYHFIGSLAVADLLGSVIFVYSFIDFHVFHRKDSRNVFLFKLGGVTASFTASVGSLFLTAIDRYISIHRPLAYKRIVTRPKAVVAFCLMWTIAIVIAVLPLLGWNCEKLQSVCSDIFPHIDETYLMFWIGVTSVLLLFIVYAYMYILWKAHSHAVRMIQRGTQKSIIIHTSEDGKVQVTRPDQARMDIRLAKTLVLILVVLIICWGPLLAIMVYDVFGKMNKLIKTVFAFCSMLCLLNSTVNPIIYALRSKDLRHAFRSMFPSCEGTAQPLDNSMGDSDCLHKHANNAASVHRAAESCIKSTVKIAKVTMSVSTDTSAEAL
Chain of 5-hydroxytryptamine receptor 7 (Homo sapiens) (P34969 whole entry): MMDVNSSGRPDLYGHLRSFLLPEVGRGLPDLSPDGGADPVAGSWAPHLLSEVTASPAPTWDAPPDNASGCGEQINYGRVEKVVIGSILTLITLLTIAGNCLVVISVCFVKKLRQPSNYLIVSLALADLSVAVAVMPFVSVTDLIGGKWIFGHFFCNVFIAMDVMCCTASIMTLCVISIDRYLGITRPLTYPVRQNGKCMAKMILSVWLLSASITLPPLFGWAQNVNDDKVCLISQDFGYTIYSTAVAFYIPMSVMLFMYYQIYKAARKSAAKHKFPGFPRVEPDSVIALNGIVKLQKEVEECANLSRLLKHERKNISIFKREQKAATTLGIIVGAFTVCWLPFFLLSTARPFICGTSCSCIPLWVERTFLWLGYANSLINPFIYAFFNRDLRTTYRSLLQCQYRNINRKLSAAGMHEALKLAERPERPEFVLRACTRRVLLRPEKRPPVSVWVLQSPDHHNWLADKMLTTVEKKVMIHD
Chain of 5-hydroxytryptamine receptor 1B (Rattus norvegicus) (P28564 whole entry): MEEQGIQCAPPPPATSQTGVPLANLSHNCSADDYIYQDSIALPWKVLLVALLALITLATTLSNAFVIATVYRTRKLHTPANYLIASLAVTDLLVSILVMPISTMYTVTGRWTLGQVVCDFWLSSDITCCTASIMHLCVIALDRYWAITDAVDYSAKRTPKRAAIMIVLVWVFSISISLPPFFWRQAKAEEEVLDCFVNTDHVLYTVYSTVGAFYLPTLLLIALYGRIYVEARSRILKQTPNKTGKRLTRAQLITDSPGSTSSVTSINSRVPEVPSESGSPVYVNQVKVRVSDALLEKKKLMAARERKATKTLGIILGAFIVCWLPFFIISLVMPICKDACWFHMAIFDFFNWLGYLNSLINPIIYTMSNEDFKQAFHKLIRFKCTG
Chain of Galanin receptor type 2 (Homo sapiens) (O43603 whole entry): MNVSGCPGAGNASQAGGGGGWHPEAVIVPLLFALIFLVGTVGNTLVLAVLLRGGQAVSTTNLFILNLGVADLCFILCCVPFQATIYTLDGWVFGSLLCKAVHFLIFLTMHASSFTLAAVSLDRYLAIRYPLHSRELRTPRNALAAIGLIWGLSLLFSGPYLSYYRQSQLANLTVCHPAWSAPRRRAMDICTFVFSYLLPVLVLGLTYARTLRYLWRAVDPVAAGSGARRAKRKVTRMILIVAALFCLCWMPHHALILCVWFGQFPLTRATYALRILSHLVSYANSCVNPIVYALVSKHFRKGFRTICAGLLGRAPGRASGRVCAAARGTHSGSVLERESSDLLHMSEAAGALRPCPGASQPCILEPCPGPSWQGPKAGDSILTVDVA
Chain of Substance-K receptor (Homo sapiens) (P21452 whole entry): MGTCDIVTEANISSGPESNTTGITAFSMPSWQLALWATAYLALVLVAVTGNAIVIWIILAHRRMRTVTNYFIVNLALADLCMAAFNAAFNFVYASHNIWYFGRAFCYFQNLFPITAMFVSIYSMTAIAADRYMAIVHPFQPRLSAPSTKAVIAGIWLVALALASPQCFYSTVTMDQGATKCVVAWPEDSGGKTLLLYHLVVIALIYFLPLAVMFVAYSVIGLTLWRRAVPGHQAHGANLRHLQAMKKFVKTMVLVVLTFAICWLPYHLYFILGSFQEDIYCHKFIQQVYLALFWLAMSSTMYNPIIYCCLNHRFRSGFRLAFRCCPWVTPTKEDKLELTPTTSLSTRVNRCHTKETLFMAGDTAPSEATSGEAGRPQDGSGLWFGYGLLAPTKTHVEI
Chain of Melanocortin receptor 4 (Homo sapiens) (P32245 whole entry): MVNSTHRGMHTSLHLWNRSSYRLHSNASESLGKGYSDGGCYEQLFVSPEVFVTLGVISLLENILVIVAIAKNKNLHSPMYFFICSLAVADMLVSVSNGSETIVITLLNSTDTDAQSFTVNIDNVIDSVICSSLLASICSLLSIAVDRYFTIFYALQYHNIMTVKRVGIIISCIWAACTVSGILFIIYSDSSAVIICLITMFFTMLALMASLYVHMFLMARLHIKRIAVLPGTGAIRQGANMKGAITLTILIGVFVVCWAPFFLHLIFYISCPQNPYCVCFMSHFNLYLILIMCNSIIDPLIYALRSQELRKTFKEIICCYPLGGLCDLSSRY
Chain of Sodium-dependent dopamine transporter (Homo sapiens) (Q01959 whole entry): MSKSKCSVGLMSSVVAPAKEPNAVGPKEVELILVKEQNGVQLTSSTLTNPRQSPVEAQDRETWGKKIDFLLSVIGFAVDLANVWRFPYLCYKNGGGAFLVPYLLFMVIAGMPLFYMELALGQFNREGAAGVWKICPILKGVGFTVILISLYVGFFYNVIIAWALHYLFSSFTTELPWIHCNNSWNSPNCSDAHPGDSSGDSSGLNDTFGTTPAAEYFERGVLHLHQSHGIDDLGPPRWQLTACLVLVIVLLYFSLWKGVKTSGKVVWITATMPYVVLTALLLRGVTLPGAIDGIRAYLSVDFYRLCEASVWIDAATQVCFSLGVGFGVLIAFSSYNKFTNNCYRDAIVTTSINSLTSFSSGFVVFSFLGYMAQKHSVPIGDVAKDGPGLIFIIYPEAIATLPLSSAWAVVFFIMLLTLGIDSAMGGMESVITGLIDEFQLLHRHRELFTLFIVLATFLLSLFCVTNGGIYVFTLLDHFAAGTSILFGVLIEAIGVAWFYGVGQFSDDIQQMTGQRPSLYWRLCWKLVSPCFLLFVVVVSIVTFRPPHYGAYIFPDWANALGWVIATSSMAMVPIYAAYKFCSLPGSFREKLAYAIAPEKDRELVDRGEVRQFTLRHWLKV
Chain of Trace amine-associated receptor 1 (Mus musculus) (Q923Y8 whole entry): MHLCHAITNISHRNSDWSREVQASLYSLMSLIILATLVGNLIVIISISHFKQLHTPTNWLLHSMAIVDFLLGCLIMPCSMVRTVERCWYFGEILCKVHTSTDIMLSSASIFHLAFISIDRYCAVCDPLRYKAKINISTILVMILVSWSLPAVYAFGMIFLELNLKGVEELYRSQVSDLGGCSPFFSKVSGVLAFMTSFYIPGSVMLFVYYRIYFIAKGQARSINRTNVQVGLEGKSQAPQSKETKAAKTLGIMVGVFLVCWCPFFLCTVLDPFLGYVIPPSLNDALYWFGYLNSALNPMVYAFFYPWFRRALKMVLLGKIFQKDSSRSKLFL
Chain of Neurotensin receptor type 1 (Homo sapiens) (P30989 whole entry): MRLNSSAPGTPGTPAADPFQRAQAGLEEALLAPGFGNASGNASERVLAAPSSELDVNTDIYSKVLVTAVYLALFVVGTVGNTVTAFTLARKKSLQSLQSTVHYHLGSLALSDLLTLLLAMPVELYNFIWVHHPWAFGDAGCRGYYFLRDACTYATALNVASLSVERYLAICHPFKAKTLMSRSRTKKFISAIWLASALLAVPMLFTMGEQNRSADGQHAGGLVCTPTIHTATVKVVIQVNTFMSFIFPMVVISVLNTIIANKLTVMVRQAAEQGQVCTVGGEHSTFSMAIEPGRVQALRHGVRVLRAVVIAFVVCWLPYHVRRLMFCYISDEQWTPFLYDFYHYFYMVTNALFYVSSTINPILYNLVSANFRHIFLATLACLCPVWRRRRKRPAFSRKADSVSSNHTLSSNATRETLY
Chain of Muscarinic acetylcholine receptor M1 (Homo sapiens) (P11229 whole entry): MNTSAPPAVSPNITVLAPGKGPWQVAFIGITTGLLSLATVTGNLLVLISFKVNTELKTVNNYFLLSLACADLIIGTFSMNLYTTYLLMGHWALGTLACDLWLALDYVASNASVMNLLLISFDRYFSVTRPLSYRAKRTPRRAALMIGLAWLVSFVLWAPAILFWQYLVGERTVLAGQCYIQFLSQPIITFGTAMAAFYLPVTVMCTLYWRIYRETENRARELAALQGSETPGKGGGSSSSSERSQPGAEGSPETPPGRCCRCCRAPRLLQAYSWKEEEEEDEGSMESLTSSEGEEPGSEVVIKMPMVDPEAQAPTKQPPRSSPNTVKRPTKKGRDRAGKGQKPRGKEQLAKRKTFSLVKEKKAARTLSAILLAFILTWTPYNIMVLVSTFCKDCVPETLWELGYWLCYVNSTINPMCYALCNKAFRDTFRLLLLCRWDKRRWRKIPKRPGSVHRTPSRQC

Compound: CCOc1cccc(NC(=O)c2ccc(N3CCCC3)c(C(F)(F)F)c2)c1
- inhibition [1]: 44%
- inhibition [2]: 5%
- inhibition (Rattus norvegicus [3]): 63%
- half-life [4]: 1.9 h
- inhibition [5]: 38%
- inhibition [6]: 0%
- inhibition [7]: 19%
- inhibition (Rattus norvegicus [8]): 16%
- inhibition [9]: 2%
- Kp [10]: 0.5
- Activity [11]: -12%
- inhibition [12]: -7%
- Ki [13]: > 5 µM
- inhibition [14]: 23%
- inhibition (Rattus norvegicus [15]): -8%
- inhibition [16]: -2%
- inhibition [17]: 7%
- inhibition (CHO): 28%
- inhibition [18]: 2%
- inhibition [19]: 4%
- inhibition [20]: 13%
- inhibition [21]: 57%
- inhibition [22]: 10%
- inhibition (Rattus norvegicus [23]): -3%
- inhibition [24]: 9%
- inhibition [25]: 43%
- inhibition [26]: 21%
- inhibition [27]: 8%
- clearance [28]: 5.22 L/h/kg
- inhibition [29]: -5%
- inhibition [30]: 53%
- inhibition [31]: 4%
- inhibition at 10 µM [32]: 61%
